The values that follow come from ChEMBL document CHEMBL3112441, “Synthesis, anticonvulsant activity and molecular properties prediction of dialkyl 1-(di(ethoxycarbonyl)methyl)-2,6-dimethyl-4-substituted-1,4-dihydropyridine-3,5-dicarboxylates” (Eur J Med Chem, 2014).

Series [1] has as its system Rattus norvegicus. Put plainly: Anticonvulsant activity in Wistar albino rat assessed as protection against maximal electroshock-induced seizures by measuring duration of limb extension at 10 mg/kg, po pretreated for 1 hr followed by maximal electroshock challenge (reference value: 16 +/- 1 secs). The format is functional. A digest of the protocol: (§1)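 Adult male Wistar rats (150–250 g), six per group, dosed orally 10 mg/kg as suspension in 0.5% sodium carboxymethylcellulose; vehicle control. After 1 h, maximal electroshock of 150 mA for 0.2 s was given via corneal electrodes. Duration of hind limb extension was recorded, and its abolition or reduction was taken as the anticonvulsant index. Values are mean ± SEM, n = 6, analysed by one-way ANOVA with Dunnett's test.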
A general note: In the maximal electroshock model the usual endpoint is tonic extension of the hind limbs.

For series [2], the system named is Rattus norvegicus. As to the kind of experiment: Anticonvulsant activity in Wistar albino rat assessed as protection against subcutaneous pentylenetetrazole-induced seizures by measuring latency period at 10 mg/kg, po pretreated for 1 hr followed by pentylenetetrazole challenge measured over 300 secs (reference value: 72 +/- 2 secs). It counts as functional.
Series [3] has as its system Rattus norvegicus. Put plainly: Anticonvulsant activity in Wistar albino rat assessed as protection against […] at 10 mg/kg, po pretreated for 1 hr followed by pentylenetetrazole challenge measured over 300 secs relative to control. It counts as functional.
The test system of series [4] is Rattus norvegicus. As to the kind of experiment: Anticonvulsant activity in Wistar albino rat assessed as protection against maximal electroshock-induced electroconvulsive seizures at 10 mg/kg, po pretreated for 1 hr followed by maximal electroshock challenge relative to control. The format is functional. The method in brief:
as §1

Series [5] has as its system Mus musculus. As to the kind of experiment: Toxicity in Swiss albino mouse up to 100 mg/kg, po measured over 7 days. Further details: dose 100 mg/kg, route oral. It counts as organism-based. The note with it: in vivo, 168 h. A digest of the protocol: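 Acute oral toxicity followed OECD-425. Swiss albino mice (18–20 g), 5 per group, were dosed orally at different levels and observed for death over seven days.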

The test system of series [6] is Rattus norvegicus. Put plainly: Anticonvulsant activity in Wistar albino rat assessed as protection against subcutaneous pentylenetetrazole-induced mortality at 5 mg/kg, ip pretreated for 1 hr followed by pentylenetetrazole challenge measured over 300 secs relative to control. The format is functional. The conditions noted are these: sc.
Series [7] has as its system Rattus norvegicus. Put plainly: Anticonvulsant activity in Wistar albino rat assessed as protection against subcutaneous pentylenetetrazole-induced seizures by measuring latency period at 5 mg/kg, ip pretreated for 1 hr followed by pentylenetetrazole challenge measured over 300 secs (reference value: 72 +/- 2 secs). The format is functional.
In series [8] the test system is Rattus norvegicus. As to the kind of experiment: Anticonvulsant activity in Wistar albino rat assessed as protection against maximal electroshock-induced electroconvulsive seizures at 30 mg/kg, po pretreated for 1 hr followed by maximal electroshock challenge relative to control. The format is functional.
Series [9] deals with Rattus norvegicus. As to the kind of experiment: Anticonvulsant activity in Wistar albino rat assessed as protection against subcutaneous pentylenetetrazole-induced seizures by measuring latency period at 30 mg/kg, po pretreated for 1 hr followed by pentylenetetrazole challenge measured over 300 secs (reference value: 72 +/- 2 secs). The format is functional.
Series [10] has as its system Rattus norvegicus. Put plainly: Anticonvulsant activity in Wistar albino rat assessed as protection against maximal electroshock-induced seizures by measuring duration of limb extension at 30 mg/kg, po pretreated for 1 hr followed by maximal electroshock challenge (reference value: 16 +/- 1 secs). The format is functional.
In series [11] the test system is Rattus norvegicus. As to the kind of experiment: Anticonvulsant activity in Wistar albino rat assessed as protection against subcutaneous pentylenetetrazole-induced mortality at 30 mg/kg, po pretreated for 1 hr followed by pentylenetetrazole challenge relative to control. It counts as functional.

Each structure is given as a SMILES string.

For the molecule `CCOC(=O)C(C(=O)OCC)N1C(C)=C(C(=O)OC)CC(C(=O)OC)=C1C`, the Time in series [1] is given as 13 s; in [2], 126 s. For the same molecule, the mortality at 10 mg/kg in [3] is 0%. Besides, the Activity in [4] is listed as 14.5%; in series [5], “Non-toxic”.
On the same counts, the results for `CCOC(=O)C1=C(C)N(C(C(=O)OCC)C(=O)OCC)C(C)=C(C(=O)OCC)C1` are 9 s, 192 s, 0%, 41.6% and “Non-toxic”.
With `CCOC(=O)C(C(=O)OCC)N1C(C)=C(C(=O)OC)C(c2ccccc2)C(C(=O)OC)=C1C`, the Time was 12 s in [1] and >300 s in series [2]. Moreover, the mortality at 10 mg/kg in [3] worked out at 33.3%. Also, the Activity was 25% in series [4] and “Non-toxic” in [5].
For the molecule `CCOC(=O)C1=C(C)N(C(C(=O)OCC)C(=O)OCC)C(C)=C(C(=O)OCC)C1c1ccccc1`, the Time in [1] worked out at 13 s; in [2], 283 s. The mortality at 10 mg/kg in series [3] came to 0%. In addition, the figures for the Activity in series [4] and in series [5] were 16.6% and “Non-toxic”, respectively.
With `CCOC(=O)C(C(=O)OCC)N1C(C)=C(C(=O)OC)C(c2ccccc2[N+](=O)[O-])C(C(=O)OC)=C1C`, the Time in [1] is 10 s; in series [2] it was 295 s. For the same molecule, the mortality at 10 mg/kg in series [3] amounted to 0%. Besides, the Activity is reported as 39.6% in series [4] and “Non-toxic” in [5].
In the case of `CCOC(=O)C1=C(C)N(C(C(=O)OCC)C(=O)OCC)C(C)=C(C(=O)OCC)C1c1ccccc1[N+](=O)[O-]`, the Time was 12 s in series [1] and 230 s in series [2]. Moreover, the mortality at 10 mg/kg in series [3] was determined as 0%. Besides, the Activity in series [4] was 22.9%; in series [5] it was “Non-toxic”.
Regarding `CCOC(=O)C(C(=O)OCC)N1C(C)=C(C(=O)OC)C(Cc2ccccc2)C(C(=O)OC)=C1C`, the Time in series [1] is reported as 14 s; in [2], 285 s. Further, the mortality at 10 mg/kg in [3] was determined as 33.3%. Also, the Activity in series [4] was 14.5%; in series [5], “Non-toxic”.
As to `CCOC(=O)C1=C(C)N(C(C(=O)OCC)C(=O)OCC)C(C)=C(C(=O)OCC)C1Cc1ccccc1`, the Time in [1] is on record as 14 s; in series [2], 265 s. In series [3], the mortality at 10 mg/kg is 66.6%. The Activity in [4] is 10.4%; in series [5], “Non-toxic”.
Consider `CCOC(=O)C(C(=O)OCC)N1C(C)=C(C(=O)OC)C(CCc2ccccc2)C(C(=O)OC)=C1C`, for which the Time in series [1] is recorded as 13 s; in series [2], >300 s. The mortality at 10 mg/kg in series [3] came to 66.6%. The Activity in [4] is given as 20.8%; in [5], “Non-toxic”.
Take `CCOC(=O)C1=C(C)N(C(C(=O)OCC)C(=O)OCC)C(C)=C(C(=O)OCC)C1CCc1ccccc1`: the values for the Time in [1] and in series [2] were 15 s and 246 s, respectively. Further, the mortality at 10 mg/kg in [3] stood at 33.3%. The Activity was 8.3% in [4] and “Non-toxic” in series [5].
The like results for `CCOC(=O)C(C(=O)OCC)N1C(C)=C(C(=O)OC)C(/C=C/c2ccccc2)C(C(=O)OC)=C1C` were, in that order, 9 s, 268 s, 100%, 41.6% and “Non-toxic”.
For `CCOC(=O)C1=C(C)N(C(C(=O)OCC)C(=O)OCC)C(C)=C(C(=O)OCC)C1/C=C/c1ccccc1`, the values for the Time in series [1] and in series [2] were 12 s and >300 s, respectively. In addition, the mortality at 10 mg/kg in series [3] was 0%. Also, the Activity in series [4] is recorded as 22.9%; in [5] it was “Non-toxic”.
For `CCOC(=O)C(C(=O)OCC)N1C(C)=C(C(=O)OC)C(/C=C/c2ccc([N+](=O)[O-])cc2)C(C(=O)OC)=C1C`, the Time in series [1] is 7 s; in series [2] it was >300 s. The mortality at 10 mg/kg in series [3] worked out at 0%. Moreover, the Activity was 52.1% in series [4] and “Non-toxic” in series [5].
On to `CCOC(=O)C1=C(C)N(C(C(=O)OCC)C(=O)OCC)C(C)=C(C(=O)OCC)C1/C=C/c1ccc([N+](=O)[O-])cc1`, for which the Time is 8 s in series [1] and >300 s in series [2]. In addition, in [3], the mortality at 10 mg/kg amounted to 0%. In addition, the values for the Activity in [4] and in series [5] were 50% and “Non-toxic”, respectively.
Regarding `CN1C(=O)CN=C(c2ccccc2)c2cc(Cl)ccc21` [DIAZEPAM], the mortality at 5 mg/kg in [6] was 66.6%. In series [7], the Time is reported as 266 s.
As for `COC(=O)C1=C(C)NC(C)=C(C(=O)OC)C1c1ccccc1[N+](=O)[O-]` [NIFEDIPINE], in series [8], the Activity came to 56.8%. Moreover, the Time was 215 s in [9] and 7 s in series [10]. Also, in [11], the mortality at 30 mg/kg was 33.3%.
On to `O=C1NC(=O)C(c2ccccc2)(c2ccccc2)N1` [PHENYTOIN], for which, in series [8], the Activity is listed as 62.5%. The Time in series [10] was 6 s.

Broadly, the mortality is the percentage killed.
